Measured values reported in publication PMC5599134 (Structure (London, England : 1993), 2017).
Blank lines part the entries; values can stand above or below the molecule they belong to. Ends that are not written are not given here.

Experiments:
[1] = molecular target: Snap25b (Synaptosomal-associated protein 25), wild type, full length (human) (UniProt P60880); assay: ITC
[2] = system: Snap25b; type: cell-based, human; conditions: HEK-293T, 100 μM 17-ODYA, 4 h, 37°C; Rhodamine-azide click; n=3
Method in brief: (§1)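 HEK-293T cells (DMEM, 10% FBS, 37°C, 5% CO2) co-transfected with 2 μg GFP-DHHC17 (wild type or mutants) and 0.5 μg EGFP-Snap25b, cysteine-less C4A or empty vector, using PEI-max. At 24 h, cells given serum-free DMEM with 100 μM 17-ODYA for 4 h at 37°C, then lysed in dodecylmaltoside buffer. Click reaction with rhodamine azide/CuSO4/TCEP/TBTA for 1 h at room temperature. In-gel rhodamine fluorescence; anti-GFP and anti-Snap25b blots; bands quantitated.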

[3] = system: DHHC17; assay: Autoacylation of DHHC17 in 17-ODYA metabolic labeling; type: cell-based, human; conditions: HEK-293T, click chemistry
Method in brief: as §1

[4] = system: Snap25b-WT; assay: In vitro palmitate transfer from NBD-palmitoyl-CoA to Snap25b; type: biochemical, human; conditions: both in absence and presence of purified Snap25b-WT
[5] = molecular target: T1, ANK17 domain of DHHC17 (Homo sapiens, UniProt Q8IUH5); assay: ITC titration of ANK17-WT with Snap25b species; type: binding; conditions: for effect of alanine mutation in Snap25b on binding to ANK17 (in words): ITC, ANK17-WT titrated into Snap25b mutants, 25°C, 1X PBS 1 mM DTT
T1 sequence (Q8IUH5 50-288): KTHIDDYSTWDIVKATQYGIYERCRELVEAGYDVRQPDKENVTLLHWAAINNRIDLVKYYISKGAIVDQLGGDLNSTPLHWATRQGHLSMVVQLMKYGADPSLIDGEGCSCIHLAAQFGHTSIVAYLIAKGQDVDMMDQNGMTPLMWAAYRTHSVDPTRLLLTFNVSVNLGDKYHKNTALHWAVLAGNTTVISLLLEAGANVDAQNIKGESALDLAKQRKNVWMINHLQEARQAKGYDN

[6] = system: Snap25b-WT; assay: Co2+ affinity pull-down of GFP-Snap25b-WT by DHHC17 mutants in HEK-293T cells; type: cell-based, human; conditions: 24 h co-transfection, Co2+ (Talon) pull down, gel-densitometry
[7] = molecular target: Snap25b-C4A (cysteine-less mutant), full length (human) (UniProt P60880); assay: ITC
[8] = molecular target: Snap25b_(111–120) peptide (human); assay: ITC
[9] = system: Snap25b; conditions: palmitoylated enzyme intermediate; ref Greaves et al., 2017; cited from earlier work
[10] = system: Snap25b-WT; assay: ITC titration of ANK17 mutants into full-length Snap25b-WT; type: binding, human; conditions: ANK17 mutants titrated into Snap25b-WT, 25°C, 1X PBS 1 mM DTT
[11] = system: wild-type Htt; assay: ITC titration of ANK17-W130A into MBP-Htt1–548; type: binding; conditions: titrated into MBP-Htt1–548, 25°C, 1X PBS 1 mM DTT
[12] = Size exclusion chromatography; type: physicochemical; conditions: Superdex-200
Method in brief: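 His-tagged protein expressed in E. coli BL21(DE3)-Gold and Ni-NTA purified. Spun at 21000 × g for 20 min at 4°C, then about 200 μL injected onto Superdex-200. Column buffer was 50mM Tris-HCl, 50mM NaCl, 5% glycerol, 1mM DTT for crystallization, or 1X PBS pH 7.4 with 1 mM DTT for ITC. Peak fractions pooled.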

- fold reduction of affinity against ANK17-WT [1]: 5 fold
Molecule: ANK17-Y67A (domain or fragment)

Molecule: DHHC17: full length human DHHC17 palmitoyltransferase (NP_056151)
- S-acylation (palmitate transfer) of Snap25b (in words) [2]: readily transfers palmitate to Snap25b
- autoacylation (in words) [3]: did not detect any autoacylation
- autopalmitoylation with or without Snap25b (in words) [4]: does not appear to get autopalmitoylated to appreciable levels

Molecule: GVVASQPARV [Snap25b111–120]
- Kd [5]: ~11 µM

Molecule: N100A: full length DHHC17 mutant N100A (GFP fusion)
- amount of Snap25b pulled down by DHHC17 mutant (in words) [6]: largest decrease in affinity
- S-acylation (palmitate transfer) of Snap25b (in words) [2]: severely reduced levels of palmitoylation

- effect of alanine mutation in Snap25b on binding to ANK17 (in words) [5]: largest reduction in binding affinity
Molecule: P117A: Snap25b alanine mutant P117A (GFP fusion in pull-down)
- effect of alanine mutation in Snap25b on binding to ANK17 (in words) ([5]; listed as Snap25b-P117A): showed only marginal heat of binding and we could not obtain any fitting of the integrated heats

- effect of alanine mutation in Snap25b on binding to ANK17 (in words) [5]: followed by the V113A and Q116A
Molecule: V113A: Snap25b alanine mutant V113A (GFP fusion in pull-down)

Molecule: W130A: full length DHHC17 mutant W130A (GFP fusion)
- amount of Snap25b pulled down by DHHC17 mutant (in words) [6]: largest decrease in affinity
- S-acylation (palmitate transfer) of Snap25b (in words) [2]: severely reduced levels of palmitoylation

- Kd [7]: 3 µM
- Kd [8]: 11 µM
Molecule: ankyrin repeat domain of Human DHHC17 (ANK17), wild type (domain or fragment)

Molecule: mutation to phenylalanine: full length DHHC17 with W130 mutated to phenylalanine
- S-acylation (palmitate transfer) of Snap25b (in words) [2]: loss of function of W130A can be recovered

B1: DHHC17-C467S: mutation of the cysteine of DHHC domain to serine (protein, UniProt Q8IUH5 1-632, looked up, variant C467S)
Palmitoyltransferase ZDHHC17: MQREEGFNTKMADGPDEYDTEAGCVPLLHPEEIKPQSHYNHGYGEPLGRKTHIDDYSTWDIVKATQYGIYERCRELVEAGYDVRQPDKENVTLLHWAAINNRIDLVKYYISKGAIVDQLGGDLNSTPLHWATRQGHLSMVVQLMKYGADPSLIDGEGCSCIHLAAQFGHTSIVAYLIAKGQDVDMMDQNGMTPLMWAAYRTHSVDPTRLLLTFNVSVNLGDKYHKNTALHWAVLAGNTTVISLLLEAGANVDAQNIKGESALDLAKQRKNVWMINHLQEARQAKGYDNPSFLRKLKADKEFRQKVMLGTPFLVIWLVGFIADLNIDSWLIKGLMYGGVWATVQFLSKSFFDHSMHSALPLGIYLATKFWMYVTWFFWFWNDLNFLFIHLPFLANSVALFYNFGKSWKSDPGIIKATEEQKKKTIVELAETGSLDLSIFCSTCLIRKPVRSKHCGVCNRCIAKFDHHSPWVGNCVGAGNHRYFMGYLFFLLFMICWMIYGCISYWGLHCETTYTKDGFWTYITQIATCSPWMFWMFLNSVFHFMWVAVLLMCQMYQISCLGITTNERMNARRYKHFKVTTTSIESPFNHGCVRNIIDFFEFRCCGLFRPVIVDWTRQYTIEYDQISGSGYQLV
- S-acylation (palmitate transfer) of Snap25b (in words) [2]: does not show any appreciable transfer

B2: DHHC15: DHHC15 palmitoyl transferase (NM_144969), comparison enzyme (protein, UniProt Q96MV8 1-337, looked up)
Palmitoyltransferase ZDHHC15: MRRGWKMALSGGLRCCRRVLSWVPVLVIVLVVLWSYYAYVFELCLVTVLSPAEKVIYLILYHAIFVFFTWTYWKSIFTLPQQPNQKFHLSYTDKERYENEERPEVQKQMLVDMAKKLPVYTRTGSGAVRFCDRCHLIKPDRCHHCSVCAMCVLKMDHHCPWVNNCIGFSNYKFFLQFLAYSVLYCLYIATTVFSYFIKYWRGELPSVRSKFHVLFLLFVACMFFVSLVILFGYHCWLVSRNKTTLEAFCTPVFTSGPEKNGFNLGFIKNIQQVFGDKKKFWLIPIGSSPGDGHSFPMRSMNESQNPLLANEETWEDNEDDNQDYPEGSSSLAVETET
modifications: 10xHis tag
- palmitate transfer to Snap25b (in words) [9]: capable of transferring palmitate to a protein substrate such as Snap25b

- effect of alanine mutation in ANK17 on binding to full-length Snap25b (in words) [10]: showed only heat of dilution
B3: ANK17-W130A: ANK17 with alanine substitution at position W130 (protein, UniProt Q8IUH5 50-288, looked up, variant W130A)
chain: KTHIDDYSTWDIVKATQYGIYERCRELVEAGYDVRQPDKENVTLLHWAAINNRIDLVKYYISKGAIVDQLGGDLNSTPLHAATRQGHLSMVVQLMKYGADPSLIDGEGCSCIHLAAQFGHTSIVAYLIAKGQDVDMMDQNGMTPLMWAAYRTHSVDPTRLLLTFNVSVNLGDKYHKNTALHWAVLAGNTTVISLLLEAGANVDAQNIKGESALDLAKQRKNVWMINHLQEARQAKGYDN
modifications: ankyrin repeat domain
- binding of ANK17 mutant to wild-type Htt (in words) [11]: no discernible signs of binding to wild-type Htt

B4: ANK17: cytoplasmic ankyrin repeat domain of human DHHC17, residues K50 to D288 (protein, UniProt Q8IUH5 50-288, looked up, fragment)
chain: KTHIDDYSTWDIVKATQYGIYERCRELVEAGYDVRQPDKENVTLLHWAAINNRIDLVKYYISKGAIVDQLGGDLNSTPLHWATRQGHLSMVVQLMKYGADPSLIDGEGCSCIHLAAQFGHTSIVAYLIAKGQDVDMMDQNGMTPLMWAAYRTHSVDPTRLLLTFNVSVNLGDKYHKNTALHWAVLAGNTTVISLLLEAGANVDAQNIKGESALDLAKQRKNVWMINHLQEARQAKGYDN
modifications: ankyrin repeat domain
- size exclusion peak homogeneity (in words) [12]: homogenous and monodisperse peaks
